# This is one part of a sample in which hits are shown more often than they occur.
# Pf Dd2 growth = inhibitors of Plasmodium falciparum Dd2 growth; P. falciparum Dd2 growth, SYBR Green, 72 h; stronger effect = lower value; activity change, % at 10 µM; 2.3% of 94,000 active; in the data active = activity change below about -80%
# KDM4C inh = blocks human GASC-1 (KDM4C) demethylase activity; GST-KDM4C 2-372, H3K9me3 peptide, LANCE TR-FRET; inhibition, % at 12.5 µM; 0.15% of 96,000 active; AID 720574;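 active = mean replicate inhibition above about 25%, with at least 55% of replicates also reaching it, limit read from the data, passing the limit was not always enough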
#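 Material: GST-tagged GASC-1 (JMJD2C) catalytic fragment, aa 2-372 / Quantity: enzyme final amount 10 nM / Medium: HEPES buffer, pH 7.5, plus ascorbate / Doses: one test concentration per compound / Incubation: 30 min reaction, 60 min detection, RT / Measured by: LANCE TR-FRET / Read-out: inhibition from TR-FRET ratio decrease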
# IDH1 R132H inh = IDH1 R132H (human) inhibition; 0.18% of 70,000 active; IDH1 R132H reductase, diaphorase/resazurin fluorescence, 60 min; O75874; AID 624101; inhibition, % at 10 µM; in the data active = inhibition above about 34%
# Target sequence (O75874 whole entry R132H): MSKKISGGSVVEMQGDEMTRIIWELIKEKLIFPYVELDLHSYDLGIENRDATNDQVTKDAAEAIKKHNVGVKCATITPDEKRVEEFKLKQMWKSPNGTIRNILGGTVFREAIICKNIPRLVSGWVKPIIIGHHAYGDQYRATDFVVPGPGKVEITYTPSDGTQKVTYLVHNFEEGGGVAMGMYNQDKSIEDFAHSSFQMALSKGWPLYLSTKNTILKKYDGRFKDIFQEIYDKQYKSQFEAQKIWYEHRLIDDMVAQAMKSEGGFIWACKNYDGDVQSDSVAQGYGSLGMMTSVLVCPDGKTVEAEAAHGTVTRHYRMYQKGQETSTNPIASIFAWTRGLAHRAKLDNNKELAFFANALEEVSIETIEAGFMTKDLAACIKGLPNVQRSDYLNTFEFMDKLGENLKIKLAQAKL
# A number is an active result; . = inactive; / = not tested or not shown.
SMILES,Pf Dd2 growth,KDM4C inh,IDH1 R132H inh
COc1ccc(NC(=O)Nc2ccc3c(c2)CC(=O)N([C@@H](C)CO)C[C@@H](C)[C@@H](CN(C)CC2CCCCC2)O3)cc1,.,.,.
COc1ccc2c3c([nH]c2c1)[C@@H](CO)N(Cc1cc(F)ccc1F)CC31CN(C(=O)CN(C)C)C1,-87,.,/
C[C@@H]1CN([C@H](C)CO)C(=O)c2cc(NC(=O)CCC(F)(F)F)ccc2O[C@@H](C)CCCCO[C@H]1CN(C)Cc1ccc(Cl)c(Cl)c1,-83.2,.,/
C[C@@H]1CCCCO[C@H](CN(C)S(=O)(=O)c2ccccc2)[C@H](C)CN([C@H](C)CO)C(=O)c2cc(NC(=O)Nc3ccccc3)ccc2O1,-84.8,/,.
COc1ccc(S(=O)(=O)Nc2ccc3c(c2)CC(=O)N([C@@H](C)CO)C[C@@H](C)[C@H](CN(C)S(=O)(=O)c2ccc(C)cc2)O3)cc1,.,.,.
CO[C@H]1CN(C)C(=O)c2ccc(NC(=O)Nc3ccc(C(F)(F)F)cc3)cc2OC[C@@H](C)NC[C@@H]1C,.,.,.
C[C@@H]1CCCCO[C@@H](CN(C)S(=O)(=O)c2cccs2)[C@@H](C)CN([C@H](C)CO)C(=O)c2cc(NC(=O)C3CCCCC3)ccc2O1,.,.,/
C[C@H]1CN([C@@H](C)CO)S(=O)(=O)c2ccc(C#Cc3ccccc3)cc2O[C@@H]1CN(C)S(=O)(=O)c1cn(C)cn1,-87,.,.
CCCNC(=O)N1C[C@H](C)[C@@H](OC)CN(C)C(=O)c2cc(NS(=O)(=O)CC(F)(F)F)ccc2OC[C@H]1C,.,.,.
CCCN(C)C[C@@H]1OCCCC[C@H](C)Oc2ccc(NC(=O)C3CCCCC3)cc2C(=O)N([C@@H](C)CO)C[C@@H]1C,-82.8,.,/
C[C@@H]1CN([C@H](C)CO)C(=O)c2cc(NC(=O)Nc3cccc4ccccc34)ccc2O[C@@H](C)CCCCO[C@H]1CN(C)Cc1ccc(C(F)(F)F)cc1,-84.9,.,.
C[C@H](CO)N1C[C@H](C)[C@@H](CN(C)C(=O)Cc2ccncc2)Oc2cc(C#CC3CCCC3)ccc2S1(=O)=O,-85,.,/
C[C@@H]1CN([C@@H](C)CO)C(=O)Cc2cc(NC(=O)CCCCCC(=O)Nc3ccccc3N)ccc2O[C@H]1CN(C)Cc1ccc2c(c1)OCO2,.,/,.
O=C(Nc1ccc(F)cc1)Nc1ccc2c(c1)[C@@H]1C[C@H](CC(=O)N3CCOCC3)O[C@H](CO)[C@@H]1O2,.,.,.
C[C@@H]1CCCCO[C@H](CN(C)S(=O)(=O)c2cccs2)[C@H](C)CN([C@H](C)CO)C(=O)c2cc(NS(=O)(=O)c3ccc(Cl)cc3)ccc2O1,-87,.,/
CC1(C)Cc2c(c(N3CCOCC3)nc3sc(C(=O)O)cc23)CO1,/,/,.
O=C(C[C@H]1C=C[C@H](NS(=O)(=O)c2ccccc2)[C@H](CO)O1)N1CCc2ccccc2C1,.,.,/
C[C@@H]1CCCCO[C@@H](CN(C)Cc2ccc(C(F)(F)F)cc2)[C@H](C)CN([C@H](C)CO)C(=O)c2cc(NC(=O)C3CCCCC3)ccc2O1,.,.,/
COc1cccc(S(=O)(=O)Nc2ccc3c(c2)C(=O)N(C)[C@@H]2CC[C@@H](CC(=O)O)O[C@@H]2CO3)c1,.,.,/
C[C@@H]1CCCCO[C@H](CN(C)Cc2ccc(C(F)(F)F)cc2)[C@@H](C)CN([C@@H](C)CO)C(=O)c2cc(NC(=O)C3CCCCC3)ccc2O1,-84.6,.,.
C[C@@H]1CCCCO[C@H](CN(C)Cc2ccncc2)[C@H](C)CN([C@H](C)CO)C(=O)c2cc(NC(=O)CCCN(C)C)ccc2O1,/,.,.
C[C@@H]1CCCCO[C@@H](CN(C)C(=O)Nc2ccc(C(F)(F)F)cc2)[C@@H](C)CN([C@@H](C)CO)C(=O)c2cc(NC(=O)C3CCCCC3)ccc2O1,-92.3,.,.
C[C@H](CO)N1C[C@H](C)[C@@H](CN(C)C(=O)Nc2cccc3ccccc23)Oc2ccc(NC(=O)Cc3cn(C)c4ccccc34)cc2C1=O,-87,.,.
O=C(CN1CCOCC1)NCC[C@@H]1CC[C@H](NC(=O)Nc2ccc(F)cc2)[C@H](CO)O1,.,.,.
C[C@@H]1CN([C@H](C)CO)C(=O)c2c(c3ccccc3n2C)-c2ccccc2CO[C@@H]1CN(C)S(=O)(=O)c1ccccc1F,.,.,.
SMILES,Pf Dd2 growth,KDM4C inh,IDH1 R132H inh
Cc1ccc(S(=O)(=O)Nc2ccc3c(c2)C(=O)N([C@H](C)CO)C[C@H](C)[C@H](CN(C)Cc2ccc(C(F)(F)F)cc2)OCCCC[C@H](C)O3)cc1,.,.,/
Cc1noc(C)c1NC(=O)Nc1ccc2c(c1)C(=O)N(C)[C@H]1CC[C@H](CC(=O)NCc3ccc(Cl)cc3)O[C@@H]1CO2,/,.,/
O=C(C[C@H]1C=C[C@H](NC(=O)Nc2ccccc2)[C@@H](CO)O1)NCc1ccccn1,.,.,.
C[C@@H]1CN([C@H](C)CO)C(=O)c2cccc(NS(=O)(=O)c3cn(C)cn3)c2O[C@@H]1CN(C)S(=O)(=O)c1ccc(Cl)cc1,.,.,.
C[C@H]1CN([C@@H](C)CO)C(=O)Cc2cc(NC(=O)Nc3cccc4ccccc34)ccc2O[C@@H]1CN(C)C(=O)Nc1ccc(F)cc1,.,.,.
COc1ccc(CN(C)C[C@@H]2Oc3ccc(NC(=O)Cc4cn(C)c5ccccc45)cc3C(=O)N([C@@H](C)CO)C[C@H]2C)cc1,.,.,.

# High-throughput results from PubChem BioAssay.
